Experiment [1] has as its system NCI-H358. As to the kind of experiment: Antiproliferative activity against human NCI-H358 cells incubated for 96 hrs by Celltiter-Glo assay. It counts as functional, cell-based. The conditions noted are these: Homo sapiens, NCI-H358, 96 h; read-out: EC50. On the technique in general: Cellular ATP, detected with luciferase, serves as a proxy for viable cell number.

The target of experiment [2] is GTPase KRas (Homo sapiens, UniProt P01116, G12V). As to the kind of experiment: Inhibition of His6-tagged KRas G12V mutant (unknown origin) expressed in Escherichia coli BL21(DE3) cells assessed as reduction in Ras/GST-fused Raf RBD interaction incubated for 1 hr by HTRF assay. A general note: In TR-FRET formats the signal depends on donor and acceptor labels being close together.

Experiment [3] deals with NCI-H358. As to the kind of experiment: Antiproliferative activity against human NCI-H358 cells incubated for 96 hrs by MTT assay. The conditions noted are these: Homo sapiens, NCI-H358, 96 h; read-out: EC50. It counts as functional, cell-based. In short, it runs like this:
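H358 cells at 5,000/well, grown overnight, treated with serially diluted peptide (0–40 μM) in 10% FBS medium for 96 h at 37 °C. MTT added for 4 h, formazan solubilized overnight in SDS-HCl, absorbance read at 570 nm.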
For orientation: Formazan colour is commonly taken as a measure of viable cells.

Twelve molecules from ChEMBL document CHEMBL4842360, “Discovery of a Bicyclic Peptidyl Pan-Ras Inhibitor” (J Med Chem, 2021) can be followed below.

SMILES strings stand for the structures.

GTPase KRas, sequence (P01116 whole entry G12V, the tested form may be a part): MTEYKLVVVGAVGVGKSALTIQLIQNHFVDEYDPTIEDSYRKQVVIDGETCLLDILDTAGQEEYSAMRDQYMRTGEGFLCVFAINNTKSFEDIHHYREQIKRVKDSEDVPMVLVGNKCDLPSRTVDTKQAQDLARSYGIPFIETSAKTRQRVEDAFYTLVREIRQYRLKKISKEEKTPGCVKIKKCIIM

Consider `C[C@@H]1NC(=O)[C@@H](Cc2ccccc2)NC(=O)[C@@H]2CCCCNC(=O)c3cc(cc(c3)C(=O)N[C@H](Cc3ccc4ccccc4c3)C(=O)N[C@@H](CO)C(=O)N[C@@H](CC(N)=O)C(=O)N[C@H](Cc3ccc4ccccc4c3)C(=O)N[C@@H](c3ccccc3)C(=O)N2)C(=O)NC[C@@H](C(=O)N[C@@H](CC(N)=O)C(=O)N[C@H](CCCNC(=N)N)C(=O)N[C@@H](Cc2cccnc2)C(=O)N[C@H](C)C(N)=O)NC(=O)[C@H](CCCNC(=N)N)NC(=O)[C@@H](CCCNC(=N)N)NC1=O`, for which, in experiment [1], the EC50 (usually the concentration needed to bring the measured effect to its halfway point) was determined as 6.6 µM. In experiment [2] (read-out: IC50), the half-maximal inhibitory concentration (IC50) – broadly, the midpoint of a concentration-inhibition curve – was 0.41 µM. In the same order, the values of `C[C@@H]1NC(=O)[C@@H](Cc2ccccc2)NC(=O)[C@@H]2CCCCNC(=O)c3cc(cc(c3)C(=O)N[C@H](Cc3ccc4ccccc4c3)C(=O)N[C@@H](CO)C(=O)N[C@@H](CC(N)=O)C(=O)N[C@H](Cc3ccc4ccccc4c3)C(=O)N[C@@H](c3ccccc3)C(=O)N2)C(=O)NC[C@@H](C(=O)N[C@@H](CCN)CC(=O)N[C@H](CCCNC(=N)N)C(=O)N[C@@H](Cc2ccccc2)C(=O)N[C@H](C)C(N)=O)NC(=O)[C@H](CCCNC(=N)N)NC(=O)[C@@H](CCCNC(=N)N)NC1=O` are 3.2 µM and 0.51 µM.

For the molecule `C[C@@H]1NC(=O)[C@@H](Cc2ccccc2)NC(=O)[C@@H]2CCCCNC(=O)c3cc(cc(c3)C(=O)N[C@H](Cc3ccc4ccccc4c3)C(=O)N[C@@H](CO)C(=O)N[C@@H](CC(N)=O)C(=O)N[C@H](Cc3ccc4ccccc4c3)C(=O)N[C@@H](c3ccccc3)C(=O)N2)C(=O)NC[C@@H](C(=O)N[C@@H](CC(N)=O)C(=O)N[C@H](CCCNC(=N)N)C(=O)N[C@@H](Cc2ccccc2)C(=O)N[C@H](C)C(N)=O)NC(=O)[C@H](CCCNC(=N)N)NC(=O)[C@@H](CCCNC(=N)N)NC1=O`, the concentration for a half-maximal effect (EC50) in experiment [1] amounted to 8.4 µM. In addition, the half-maximal inhibitory concentration (IC50) in experiment [2] (read-out: IC50) was 0.28 µM.

As for `CC(C)[C@@H](NC(=O)[C@H](CO)NC(=O)[C@H](CC(=O)O)NC(=O)[C@@H](Cc1ccc(O)cc1)NC(=O)[C@@H]1CNC(=O)c2cc3cc(c2)C(=O)N[C@H](Cc2ccc4ccccc4c2)C(=O)N[C@@H](CO)C(=O)N[C@@H](CCC(N)=O)C(=O)N[C@H](Cc2ccc4ccccc4c2)C(=O)N[C@@H](c2ccccc2)C(=O)N[C@@H](CCCCNC3=O)C(=O)N[C@H](Cc2ccccc2)C(=O)N[C@@H](C)C(=O)N[C@H](CCCNC(=N)N)C(=O)N[C@@H](CCCNC(=N)N)C(=O)N1)C(=O)N[C@@H](CCCCN)C(N)=O`, the IC50 entry in experiment [2] was “Not Active”.

For `CCCC[C@H](NC(=O)CNC(=O)C[C@H](CCC)NC(=O)[C@@H]1CNC(=O)c2cc3cc(c2)C(=O)N[C@H](Cc2ccc4ccccc4c2)C(=O)N[C@@H](CO)C(=O)N[C@@H](CCC(N)=O)C(=O)N[C@H](Cc2ccc4ccccc4c2)C(=O)N[C@@H](c2ccccc2)C(=O)N[C@@H](CCCCNC3=O)C(=O)N[C@H](Cc2ccccc2)C(=O)N[C@@H](C)C(=O)N[C@H](CCCNC(=N)N)C(=O)N[C@@H](CCCNC(=N)N)C(=O)N1)C(=O)N[C@H](CCCNC(=N)N)C(N)=O`, the EC50 in experiment [3] was 24 µM. As to `C[C@@H]1NC(=O)[C@@H](Cc2ccccc2)NC(=O)[C@@H]2CCCCNC(=O)c3cc(cc(c3)C(=O)N[C@H](Cc3ccc4ccccc4c3)C(=O)N[C@@H](CO)C(=O)N[C@@H](CC(N)=O)C(=O)N[C@H](Cc3ccc4ccccc4c3)C(=O)N[C@@H](c3ccccc3)C(=O)N2)C(=O)NC[C@@H](C(=O)N[C@@H](CCN)CC(=O)N[C@H](CCCNC(=N)N)C(=O)N[C@@H](Cc2ccc(F)cc2)C(=O)N[C@H](C)C(=O)N[C@@H](CCCCN)C(N)=O)NC(=O)[C@H](CCCNC(=N)N)NC(=O)[C@@H](CCCNC(=N)N)NC1=O`, in experiment [1], the EC50 turned out to be 7.2 µM. For the same molecule, the IC50 in experiment [2] (read-out: IC50) stood at 0.89 µM.

As to `C[C@@H]1NC(=O)[C@@H](Cc2ccccc2)NC(=O)[C@@H]2CCCCNC(=O)c3cc(cc(c3)C(=O)N[C@H](Cc3ccc4ccccc4c3)C(=O)N[C@@H](CO)C(=O)N[C@@H](CCC(N)=O)C(=O)N[C@H](Cc3ccc4ccccc4c3)C(=O)N[C@@H](c3ccccc3)C(=O)N2)C(=O)NC[C@@H](C(=O)N2CCC[C@@H]2C(=O)N[C@H](CCCNC(=N)N)C(=O)N[C@H](Cc2ccc3ccccc3c2)C(=O)N[C@@H](CCC(=O)O)C(N)=O)NC(=O)[C@H](CCCNC(=N)N)NC(=O)[C@@H](CCCNC(=N)N)NC1=O`, the 50% inhibitory concentration (IC50) entry in experiment [2] is reported as “Not Active”.

Consider `C[C@@H]1NC(=O)[C@@H](Cc2ccccc2)NC(=O)[C@@H]2CCCCNC(=O)c3cc(cc(c3)C(=O)N[C@H](Cc3ccc4ccccc4c3)C(=O)N[C@@H](CO)C(=O)N[C@@H](CC(N)=O)C(=O)N[C@H](Cc3ccc4ccccc4c3)C(=O)N[C@@H](c3ccccc3)C(=O)N2)C(=O)NC[C@@H](C(=O)N[C@@H](CCC(N)=O)C(=O)N[C@H](CCCNC(=N)N)C(=O)N[C@@H](Cc2ccccc2)C(=O)N[C@H](C)C(N)=O)NC(=O)[C@H](CCCNC(=N)N)NC(=O)[C@@H](CCCNC(=N)N)NC1=O`, for which, in experiment [1], the EC50 is 7.5 µM. Besides, the IC50 in experiment [2] (read-out: IC50) stood at 0.23 µM. The matching figures for `C[C@@H]1NC(=O)[C@@H](Cc2ccccc2)NC(=O)[C@@H]2CCCCNC(=O)c3cc(cc(c3)C(=O)N[C@H](Cc3ccc4ccccc4c3)C(=O)N[C@@H](CO)C(=O)N[C@@H](CC(N)=O)C(=O)N[C@H](Cc3ccc4ccccc4c3)C(=O)N[C@@H](c3ccccc3)C(=O)N2)C(=O)NC[C@@H](C(=O)N[C@@H](CCN)CC(=O)N[C@H](CCCNC(=N)N)C(=O)N[C@@H](Cc2ccc(F)cc2)C(=O)N[C@H](C)C(N)=O)NC(=O)[C@H](CCCNC(=N)N)NC(=O)[C@@H](CCCNC(=N)N)NC1=O`: 6 µM and 0.7 µM. On to `C[C@@H]1NC(=O)[C@@H](Cc2ccccc2)NC(=O)[C@@H]2CCCCNC(=O)c3cc(cc(c3)C(=O)N[C@H](Cc3ccc4ccccc4c3)C(=O)N[C@@H](CO)C(=O)N[C@@H](CCC(N)=O)C(=O)N[C@H](Cc3ccc4ccccc4c3)C(=O)N[C@@H](c3ccccc3)C(=O)N2)C(=O)NC[C@@H](C(=O)N2CCC[C@@H]2C(=O)N[C@H](CCCNC(=N)N)C(=O)N[C@H](Cc2ccccc2)C(=O)N[C@H](Cc2ccc(O)cc2)C(N)=O)NC(=O)[C@H](CCCNC(=N)N)NC(=O)[C@@H](CCCNC(=N)N)NC1=O`, for which the IC50 entry in experiment [2] is reported as “Not Active”. For the molecule `C[C@@H]1NC(=O)[C@@H](Cc2ccccc2)NC(=O)[C@@H]2CCCCNC(=O)c3cc(cc(c3)C(=O)N[C@H](Cc3ccc4ccccc4c3)C(=O)N[C@@H](CO)C(=O)N[C@@H](CC(N)=O)C(=O)N[C@H](Cc3ccc4ccccc4c3)C(=O)N[C@@H](c3ccccc3)C(=O)N2)C(=O)NC[C@@H](C(=O)N[C@@H](CC(N)=O)C(=O)N[C@H](CCCNC(=N)N)C(=O)N[C@@H](Cc2ccc(F)c(F)c2)C(=O)N[C@H](C)C(N)=O)NC(=O)[C@H](CCCNC(=N)N)NC(=O)[C@@H](CCCNC(=N)N)NC1=O`, in experiment [1], the EC50 is 4.4 µM. In addition, the IC50 in experiment [2] (read-out: IC50) was determined as 0.5 µM.

In the case of `C[C@@H]1NC(=O)[C@@H](Cc2ccccc2)NC(=O)[C@@H]2CCCCNC(=O)c3cc(cc(c3)C(=O)N[C@H](Cc3ccc4ccccc4c3)C(=O)N[C@@H](CO)C(=O)N[C@@H](CCC(N)=O)C(=O)N[C@H](Cc3ccc4ccccc4c3)C(=O)N[C@@H](c3ccccc3)C(=O)N2)C(=O)NC[C@@H](C(=O)N[C@H](CCCCN)C(=O)N[C@@H](Cc2c[nH]cn2)C(=O)N[C@H](Cc2ccc(O)cc2)C(=O)N[C@H](CCC(=O)O)C(N)=O)NC(=O)[C@H](CCCNC(=N)N)NC(=O)[C@@H](CCCNC(=N)N)NC1=O`, the IC50 result in experiment [2] is “Not Active”.
